From ChEMBL document CHEMBL1154191, “Evaluation of spirocyclic 3-(3-fluoropropyl)-2-benzofurans as sigma1 receptor ligands for neuroimaging with positron emission tomography” (J Med Chem, 2009)

Experiments:
[1] = tested on: Heart; test: Biodistribution in CD1 mouse heart assessed per gram of wet tissue at 400 to 600 kBq, iv after 60 mins post-injection by gamma counting; assay type: ADME, organism-based; conditions: in vivo, 1 h
Method in brief: (§1)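 Female CD-1 mice (~8-12 weeks, 20-28 g) were fasted 24 h with free water. Conscious mice got 400-600 kBq [¹⁸F] tracer in saline by tail vein. At 5, 30, 60 or 120 min (n=4-5 per time) they were anesthetized, blood and urine sampled, then killed by cervical dislocation. Organs were weighed and γ-counted, giving % ID/g wet tissue.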

[2] = Biodistribution in CD1 mouse thymus assessed per gram of wet tissue at 400 to 600 kBq, iv after 60 mins post-injection by gamma counting; assay type: ADME, organism-based; conditions: in vivo, 1 h
Method in brief: (§2)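 Female CD-1 mice (~8-12 weeks, 20-28 g), habituated ≥48 h and fasted 24 h with water available. The [18F] tracer (>150 GBq/μmol at end of synthesis) was given in 200 μL saline into the tail vein of conscious animals. At each time point, n=4-5, mice were anaesthetised, blood and urine sampled, then killed by cervical dislocation. Organs were weighed and γ-counted, and values calculated as % ID/g wet tissue.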

[3] = tested on: Lung; test: Biodistribution in CD1 mouse lung assessed per gram of wet tissue at 400 to 600 kBq, iv after 120 mins post-injection by gamma counting; assay type: ADME, organism-based; conditions: in vivo, 2 h; method in brief: as §2
[4] = tested on: Cerebellum; test: Biodistribution in CD1 mouse cerebellum assessed per gram of wet tissue at 400 to 600 kBq, iv after 60 mins post-injection by gamma counting in presence of 1 mg/kg, ip sigma 1/sigma 2 receptor antagonist haloperidol treated before compound addition; assay type: organism-based; set-up: dose 1 mg/kg, route intravenous; conditions: in vivo, 1 h
Method in brief: (§3)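 Blocking arm in fasted female CD-1 mice (n=5). […] Animals were killed at 60 min post-injection, and organs were weighed and γ-counted as % ID/g wet tissue. Percent change was taken against the 60 min control group, with two-tailed unpaired Student's t test.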

[5] = Biodistribution in CD1 mouse urine assessed per gram of wet bladder at 400 to 600 kBq, iv after 60 mins post-injection by gamma counting in presence of 1 mg/kg, ip sigma 1/sigma 2 receptor antagonist haloperidol treated before compound addition; assay type: organism-based; set-up: route intravenous; conditions: in vivo, 1 h
Method in brief: (§4)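 They were killed at 60 min pi, and organs were weighed and γ-counted as % ID/g wet tissue. Comparison with controls used Student's t test (independent, two-tailed).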

[6] = tested on: Pancreas; test: Biodistribution in CD1 mouse pancreas assessed per gram of wet tissue at 400 to 600 kBq, iv after 60 mins post-injection by gamma counting in presence of 1 mg/kg, ip sigma 1/sigma 2 receptor antagonist haloperidol treated before compound addition; assay type: organism-based; set-up: route intravenous; conditions: in vivo, 1 h; method in brief: as §4
[7] = Biodistribution in CD1 mouse adrenal gland assessed per gram of wet tissue at 400 to 600 kBq, iv after 60 mins post-injection by gamma counting in presence of 1 mg/kg, ip sigma 1/sigma 2 receptor antagonist haloperidol treated before compound addition; assay type: organism-based; set-up: dose 1 mg/kg, route intravenous; conditions: in vivo, 1 h; method in brief: as §3
[8] = tested on: Muscle tissue; test: Biodistribution in CD1 mouse muscle assessed per gram of wet tissue at 400 to 600 kBq, iv after 60 mins post-injection by gamma counting in presence of 1 mg/kg, ip sigma 1/sigma 2 receptor antagonist haloperidol treated before compound addition; assay type: organism-based; set-up: route intravenous; conditions: in vivo, 1 h; method in brief: as §4
[9] = tested on: Femur; test: Biodistribution in CD1 mouse femur assessed per gram of wet tissue per gram of wet tissue at 400 to 600 kBq, iv after 60 mins post-injection by gamma counting in presence of 1 mg/kg, ip sigma 1/sigma 2 receptor antagonist haloperidol treated before compound addition; assay type: organism-based; set-up: dose 1 mg/kg, route intravenous; conditions: in vivo, 1 h; method in brief: as §3
[10] = Ratio of drug level in cerebellum to plasma in CD1 mouse at 400 to 600 kBq, iv after 60 mins post-injection; assay type: ADME, organism-based
Method in brief: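 Female CD-1 mice (~8-12 weeks, 20-28 g), fasted 24 h with free water; 400-600 kBq tracer in 200 μL saline by tail vein into conscious animals. Killed at set times pi (n=4-5 per time); blood and organs weighed, γ-counted, expressed as % ID/g wet tissue; ratio from cerebellum and plasma uptake.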

[11] = Drug uptake in CD1 mouse adrenal gland at 400 to 600 kBq, iv after 120 mins post-injection by gamma counting relative to initial uptake; assay type: ADME, organism-based; conditions: in vivo, 2 h
Method in brief: (§5)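 Organ % ID/g was measured by γ-counting after tail-vein injection of 400-600 kBq [18F] tracer in saline to fasted female CD-1 mice (n=4-5 per time). The 120 min pi value is expressed relative to the initial (5 min pi) uptake.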

[12] = tested on: Pancreas; test: Drug uptake in CD1 mouse pancreas at 400 to 600 kBq, iv after 120 mins post-injection by gamma counting relative to initial uptake; assay type: ADME, organism-based; conditions: in vivo, 2 h; method in brief: as §5
[13] = Ratio of drug level in cerebellum to plasma in CD1 mouse at 400 to 600 kBq, iv after 60 mins post-injection in presence of 1 mg/kg, ip sigma 1/sigma 2 receptor antagonist haloperidol treated before compound addition; assay type: organism-based; set-up: route intravenous
Method in brief: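 Killed 60 min pi; blood and cerebellum weighed, γ-counted as % ID/g wet tissue, ratio derived; Student's two-tailed t test versus untreated controls.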

[14] = tested on: Stomach; test: Biodistribution in CD1 mouse stomach assessed per gram of wet tissue at 400 to 600 kBq, iv after 5 mins post-injection by gamma counting; assay type: ADME, organism-based; conditions: in vivo; method in brief: as §2
[15] = tested on: Kidney; test: Biodistribution in CD1 mouse kidney assessed per gram of wet tissue at 400 to 600 kBq, iv after 5 mins post-injection by gamma counting; assay type: ADME, organism-based; conditions: in vivo; method in brief: as §1
[16] = Biodistribution in CD1 mouse adrenal gland assessed per gram of wet tissue at 400 to 600 kBq, iv after 5 mins post-injection by gamma counting; assay type: ADME, organism-based; conditions: in vivo; method in brief: as §1
[17] = tested on: Blood; test: Biodistribution in CD1 mouse blood assessed per gram of wet tissue at 400 to 600 kBq, iv after 30 mins post-injection by gamma counting; assay type: ADME, organism-based; conditions: in vivo, 0.5 h; method in brief: as §1
[18] = tested on: Heart; test: Biodistribution in CD1 mouse heart assessed per gram of wet tissue at 400 to 600 kBq, iv after 30 mins post-injection by gamma counting; assay type: ADME, organism-based; conditions: in vivo, 0.5 h; method in brief: as §1
[19] = tested on: Stomach; test: Biodistribution in CD1 mouse stomach assessed per gram of wet tissue at 400 to 600 kBq, iv after 30 mins post-injection by gamma counting; assay type: ADME, organism-based; conditions: in vivo, 0.5 h; method in brief: as §2
[20] = Biodistribution in CD1 mouse urine assessed as per gram of wet bladder at 400 to 600 kBq, iv after 30 mins post-injection by gamma counting; assay type: ADME, organism-based; conditions: in vivo, 0.5 h; method in brief: as §2
[21] = Biodistribution in CD1 mouse gonad assessed per gram of wet tissue at 400 to 600 kBq, iv after 30 mins post-injection by gamma counting; assay type: ADME, organism-based; conditions: in vivo, 0.5 h; method in brief: as §1
[22] = tested on: Muscle tissue; test: Biodistribution in CD1 mouse muscle assessed per gram of wet tissue at 400 to 600 kBq, iv after 30 mins post-injection by gamma counting; assay type: ADME, organism-based; conditions: in vivo, 0.5 h; method in brief: as §2
[23] = Metabolic stability in CD1 mouse plasma at 200 to 300 MBq, iv after 60 mins post-injection by supelcosil C18 HPLC and TLC-radiochromatography; assay type: ADME, organism-based; conditions: read-out: Stability
Method in brief: (§6)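 Mice received 200-300 MBq [18F] tracer in 200 μL 0.9% saline via the tail vein, and samples were taken at 45 and 60 min (n=2 per time). Plasma was obtained by centrifugation (2000g, 4 °C, 10 min); brain and liver were homogenised in ice-cold 50 mM TRIS-HCl pH 7.4. Samples were precipitated with ice-cold MeCN and centrifuged (4000g, 4 °C, 15 min), and supernatants were analysed by gradient radio-HPLC and radio-TLC, with HPLC fractions γ-counted.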

[24] = Metabolic stability in CD1 mouse brain at 200 to 300 MBq, iv after 60 mins post-injection by supelcosil C18 HPLC and TLC-radiochromatography; assay type: ADME, organism-based; conditions: read-out: Stability; method in brief: as §6

In the case of [18F]CCCC1OC2(CCN(Cc3ccccc3)CC2)c2ccccc21 (centres undefined), the Drug uptake [1] is reported as 2.46 %ID, the Drug uptake [2] is reported as 2.87 %ID and the Drug uptake [3] is reported as 3.37 %ID. For the same molecule, the Drug uptake [4] was 0.63 %ID, the Drug uptake [5] was 22.5 %ID and the Drug uptake [6] was 3.05 %ID. For the same molecule, the Drug uptake [7] was 5.72 %ID, the Drug uptake [8] was 0.9 %ID and the Drug uptake [9] was 4.27 %ID. The Kp at 1 h [10] was 5.75, the Drug uptake [11] was greater than 70% and the Drug uptake [12] was greater than 70%. It also gave a Kp at 1 h [13] of 1, a Drug uptake [14] of 3.39 %ID and a Drug uptake [15] of 12.1 %ID. The Drug uptake [16] was 10.6 %ID, the Drug uptake [17] was 0.56 %ID and the Drug uptake [18] was 3.75 %ID. For the same molecule, the Drug uptake [19] was 5.13 %ID, the Drug uptake [20] was 24.3 %ID and the Drug uptake [21] was 4.11 %ID. For the same molecule, the Drug uptake [22] was 1.8 %ID, the remaining at 1 h [23] was greater than 85% and the remaining at 1 h [24] was no less than 95%.
